Data as given in PMC11892687 (Bioorganic & medicinal chemistry letters, 2017).

Legend:
[1] = system: HCT116 cells; assay: FACS cell cycle analysis in HCT116 cells; type: cell-based, human; settings: 48 h, 500 nM compound
[2] = system: Jurkat cells; assay: Anti-proliferative activity in Jurkat cells; type: cell-based; settings: Homo sapiens, read-out: IC50 (cytotoxic, anti-proliferative activity)
[3] = system: panel of 468 human wild-type and mutant kinases; assay: KINOMEscan kinase profiling, panel of 468 kinases; type: binding; settings: KINOMEscan at 1 μM compound concentration
[4] = target: LRRK2 (Homo sapiens, UniProt Q5S007); assay: Biochemical assay LRRK2
[5] = target: BRD4 (Homo sapiens, UniProt O60885); assay: Biochemical assay BRD4
[6] = target: T1, recombinant purified Aurora A protein (Homo sapiens, UniProt O14965); assay: LC-MS/MS covalent labeling of recombinant Aurora A; type: binding; settings: compound at 10 fold excess with recombinant purified Aurora A
T1 sequence (O14965 1-403): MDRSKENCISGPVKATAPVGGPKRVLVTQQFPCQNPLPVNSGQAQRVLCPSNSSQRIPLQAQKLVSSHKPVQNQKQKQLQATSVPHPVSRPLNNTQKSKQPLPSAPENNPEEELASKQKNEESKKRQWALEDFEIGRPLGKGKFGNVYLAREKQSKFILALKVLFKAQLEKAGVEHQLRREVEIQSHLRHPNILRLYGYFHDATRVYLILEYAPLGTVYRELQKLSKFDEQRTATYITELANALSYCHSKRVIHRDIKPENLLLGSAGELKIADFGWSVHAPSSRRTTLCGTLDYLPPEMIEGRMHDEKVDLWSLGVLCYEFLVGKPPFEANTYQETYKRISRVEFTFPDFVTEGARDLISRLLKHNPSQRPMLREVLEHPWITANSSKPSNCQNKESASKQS

[7] = system: HEK293; assay: Cell Titer Glo cell viability assay HEK293; type: cell-based; settings: Homo sapiens, HEK293, 72 h, read-out: HEK293 IC50
Method in brief: (§1)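 Cells from a human cancer line panel were treated with the test compound across a dose-response series.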

[8] = system: PC3; assay: Cell Titer Glo cell viability assay PC3; type: cell-based; settings: Homo sapiens, PC-3, 72 h, read-out: PC3 IC50
Method in brief: as §1

[9] = target: ABL1 Y253F (Homo sapiens, UniProt P00519, Y253F); assay: Biochemical kinase assay ABL1 Y253F
[10] = system: HCT116; assay: Cell Titer Glo cell viability assay HCT116; type: cell-based; settings: Homo sapiens, HCT-116, 72 h, read-out: HCT116 IC50
Method in brief: as §1

LRRK2, sequence (Q5S007 whole entry, species assumed): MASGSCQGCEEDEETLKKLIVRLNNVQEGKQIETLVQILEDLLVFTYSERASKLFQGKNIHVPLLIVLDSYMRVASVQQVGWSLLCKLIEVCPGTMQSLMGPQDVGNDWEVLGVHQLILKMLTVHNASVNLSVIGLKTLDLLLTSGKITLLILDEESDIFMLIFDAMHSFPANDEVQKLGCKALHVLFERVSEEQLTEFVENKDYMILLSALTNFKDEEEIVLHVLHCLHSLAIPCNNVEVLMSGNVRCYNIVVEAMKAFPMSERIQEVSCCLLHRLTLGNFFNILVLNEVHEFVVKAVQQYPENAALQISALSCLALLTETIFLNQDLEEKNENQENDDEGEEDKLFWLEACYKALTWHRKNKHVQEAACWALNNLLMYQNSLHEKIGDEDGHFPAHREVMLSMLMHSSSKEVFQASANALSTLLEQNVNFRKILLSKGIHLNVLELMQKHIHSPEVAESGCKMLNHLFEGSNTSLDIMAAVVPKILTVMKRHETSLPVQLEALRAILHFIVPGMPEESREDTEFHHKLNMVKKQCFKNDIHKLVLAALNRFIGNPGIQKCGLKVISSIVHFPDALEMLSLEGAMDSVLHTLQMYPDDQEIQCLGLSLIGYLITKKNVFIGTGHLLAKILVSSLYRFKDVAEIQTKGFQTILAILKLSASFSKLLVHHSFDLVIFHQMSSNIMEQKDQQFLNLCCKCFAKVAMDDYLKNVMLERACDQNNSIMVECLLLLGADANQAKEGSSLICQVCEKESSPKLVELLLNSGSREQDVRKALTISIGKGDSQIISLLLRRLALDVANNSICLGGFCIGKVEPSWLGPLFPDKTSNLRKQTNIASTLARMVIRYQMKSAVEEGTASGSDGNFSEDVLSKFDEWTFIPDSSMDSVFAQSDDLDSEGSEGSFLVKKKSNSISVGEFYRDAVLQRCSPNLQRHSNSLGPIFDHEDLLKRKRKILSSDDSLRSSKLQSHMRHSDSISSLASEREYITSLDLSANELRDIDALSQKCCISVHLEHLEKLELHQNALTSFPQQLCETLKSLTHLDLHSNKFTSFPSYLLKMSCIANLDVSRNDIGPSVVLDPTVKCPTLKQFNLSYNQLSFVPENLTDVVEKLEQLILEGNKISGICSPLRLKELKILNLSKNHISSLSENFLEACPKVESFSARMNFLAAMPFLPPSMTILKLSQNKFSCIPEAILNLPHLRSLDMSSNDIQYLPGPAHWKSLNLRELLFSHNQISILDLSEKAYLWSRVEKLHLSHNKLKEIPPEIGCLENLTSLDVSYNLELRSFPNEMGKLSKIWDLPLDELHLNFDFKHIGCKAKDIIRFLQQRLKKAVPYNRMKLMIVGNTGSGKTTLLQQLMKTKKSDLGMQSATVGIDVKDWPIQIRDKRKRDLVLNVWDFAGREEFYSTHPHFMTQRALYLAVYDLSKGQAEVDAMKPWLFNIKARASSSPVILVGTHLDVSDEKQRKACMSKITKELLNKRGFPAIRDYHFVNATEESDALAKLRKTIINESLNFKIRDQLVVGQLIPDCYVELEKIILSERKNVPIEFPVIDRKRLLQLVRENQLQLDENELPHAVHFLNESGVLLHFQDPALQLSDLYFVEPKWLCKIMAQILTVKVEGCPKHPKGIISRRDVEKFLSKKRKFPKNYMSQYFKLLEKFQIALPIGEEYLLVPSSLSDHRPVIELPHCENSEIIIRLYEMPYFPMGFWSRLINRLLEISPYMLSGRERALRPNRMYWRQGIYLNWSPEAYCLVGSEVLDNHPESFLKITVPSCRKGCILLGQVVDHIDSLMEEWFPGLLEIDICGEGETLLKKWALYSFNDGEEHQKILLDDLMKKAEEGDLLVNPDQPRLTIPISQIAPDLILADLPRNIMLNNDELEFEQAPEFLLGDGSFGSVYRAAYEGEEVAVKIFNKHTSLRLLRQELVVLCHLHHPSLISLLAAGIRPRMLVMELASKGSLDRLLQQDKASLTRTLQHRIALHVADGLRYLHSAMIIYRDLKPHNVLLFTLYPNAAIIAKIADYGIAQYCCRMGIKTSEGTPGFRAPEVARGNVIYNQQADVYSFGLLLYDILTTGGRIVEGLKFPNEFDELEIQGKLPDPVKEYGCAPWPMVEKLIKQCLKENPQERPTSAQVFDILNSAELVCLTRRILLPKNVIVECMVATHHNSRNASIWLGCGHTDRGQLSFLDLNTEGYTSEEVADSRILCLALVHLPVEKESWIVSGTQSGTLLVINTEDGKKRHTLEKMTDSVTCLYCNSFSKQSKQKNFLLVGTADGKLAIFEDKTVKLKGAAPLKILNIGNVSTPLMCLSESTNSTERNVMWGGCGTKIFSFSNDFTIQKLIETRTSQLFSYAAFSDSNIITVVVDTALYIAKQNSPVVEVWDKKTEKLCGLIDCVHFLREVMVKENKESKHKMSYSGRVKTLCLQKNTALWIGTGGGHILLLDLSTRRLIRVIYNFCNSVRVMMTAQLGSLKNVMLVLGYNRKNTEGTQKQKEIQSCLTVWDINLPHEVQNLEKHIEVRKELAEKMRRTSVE

Row | IC50 [9] | IC50 [10] | SMILES | effect on cell cycle (FACS) [1] | IC50 [2] | kinome-wide selectivity [3] | activity against LRRK2 [4] | activity against BRD4 [5] | labeling of Aurora A by LC-MS/MS [6] | IC50 [7] | IC50 [8]
1 | – | – | CCOC(=O)c1[nH]cc2c1NC1=C(C(=O)CCC1)[C@H]2c1cccc(Oc2nc3ccccc3[nH]2)c1 [SAR156497, reference compound] | failed cytokinesis and accumulation of cells that contain 4N DNA (polyploidy) | – | – | – | – | – | – | –
2 | – | – | C=CC(=O)Nc1ccc(C(=O)Nc2ccc(Nc3ncc4c(n3)N(C)c3ccc(C)cc3C(=O)N4C)cc2)cc1 [compound 1] | failed cytokinesis and accumulation of cells that contain 4N DNA (polyploidy) | 370 nM | exclusively on-target activity | inactive | inactive | no labeling | 250 ± 48 nM | 990 ± 1500 nM
3 | > 10 µM | ~100 nM | CCC(=O)Nc1ccc(C(=O)Nc2ccc(Nc3ncc4c(n3)N(C)c3ccc(C)cc3C(=O)N4C)cc2)cc1 [compound 2] | – | – | – | inactive | inactive | – | ~100 nM | ~100 nM
